Measurements as given in ChEMBL document CHEMBL1629557, “Development of intergenotypic chimeric replicons to determine the broad-spectrum antiviral activities of hepatitis C virus polymerase inhibitors” (Antimicrob Agents Chemother, 2008).

Experiments:
Hepatitis C virus [1] = assay: Antiviral activity against Hepatitis C virus isolate Con1 transfected with NS5B polymerase of HCV genotype 2b in human Huh7.5 cells assessed as decrease in viral RNA replication after 3 days by hRLuc reporter gene assay; assay type: functional, organism-based, Hepacivirus hominis; details: Con1, Huh-7, 72 h
Summary of the method: (§1)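 Stable Huh7.5 replicon cell lines, kept in medium with 250 μg/ml G418, seeded at 2e4/well and settled 30 min. Compounds were added in half-log serial dilutions with solvent (compound-free) controls for 3 days at 37°C, then hRLuc activity was read. Fold change is EC50 relative to wild-type Con-1.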

Hepatitis C virus [2] = assay: Antiviral activity against Hepatitis C virus isolate Con1 infected in human Huh7.5 cells assessed as decrease in viral RNA replication after 3 days by hRLuc reporter gene assay; assay type: functional, organism-based, Hepacivirus hominis; details: Con1, Huh-7, 72 h; summary of the method: as §1
Hepatitis C virus [3] = assay: Antiviral activity against Hepatitis C virus isolate Con1 transfected with NS5B polymerase of HCV genotype 5a infected in human Huh7.5 cells assessed as decrease in viral RNA replication after 3 days by hRLuc reporter gene assay; assay type: functional, organism-based, Hepacivirus hominis; details: Con1, Huh-7, 72 h; summary of the method: as §1
Hepatitis C virus [4] = assay: Antiviral activity against Hepatitis C virus genotype 1a H77 infected in human Huh7.5 cells assessed as decrease in viral RNA replication after 3 days by hRLuc reporter gene assay; assay type: functional, organism-based, Hepacivirus hominis; details: genotype 1a H77, Huh-7, 72 h; summary of the method: as §1
Hepatitis C virus [5] = assay: Antiviral activity against Hepatitis C virus isolate Con1 transfected with NS5B polymerase of HCV genotype 4a infected in human Huh7.5 cells assessed as decrease in viral RNA replication after 3 days by hRLuc reporter gene assay; assay type: functional, organism-based, Hepacivirus hominis; details: Con1, Huh-7, 72 h; summary of the method: as §1
Hepatitis C virus [6] = assay: Antiviral activity against Hepatitis C virus genotype 2a JFH1 infected in human Huh7.5 cells assessed as decrease in viral RNA replication after 3 days by hRLuc reporter gene assay; assay type: functional, organism-based, Hepacivirus hominis; details: JFH-1, Huh-7, 72 h; summary of the method: as §1
Hepatitis C virus [7] = assay: Antiviral activity against Hepatitis C virus isolate Con1 transfected with NS5B polymerase of HCV genotype 3a infected in human Huh7.5 cells assessed as decrease in viral RNA replication after 3 days by hRLuc reporter gene assay; assay type: functional, organism-based, Hepacivirus hominis; details: Con1, Huh-7, 72 h; summary of the method: as §1
Hepatitis C virus [8] = assay: Ratio of EC50 for wild-type Hepatitis C virus isolate Con1 to EC50 for Hepatitis C virus isolate Con1 transfected with NS5B polymerase of HCV genotype 4a in human Huh7.5 cells by hRLuc reporter gene assay; assay type: functional, Hepacivirus hominis, Huh-7; summary of the method: as §1
Hepatitis C virus [9] = assay: Ratio of EC50 for wild-type Hepatitis C virus isolate Con1 to EC50 for Hepatitis C virus genotype 1a H77 in human Huh7.5 cells by hRLuc reporter gene assay; assay type: functional, Hepacivirus hominis, Huh-7; summary of the method: as §1
Hepatitis C virus [10] = assay: Ratio of EC50 for wild-type Hepatitis C virus isolate Con1 to EC50 for Hepatitis C virus isolate Con1 transfected with NS5B polymerase of HCV genotype 2b in human Huh7.5 cells by hRLuc reporter gene assay; assay type: functional, Hepacivirus hominis, Huh-7; summary of the method: as §1
Hepatitis C virus [11] = assay: Ratio of EC50 for wild-type Hepatitis C virus isolate Con1 to EC50 for Hepatitis C virus isolate Con1 transfected with NS5B polymerase of HCV genotype 3a in human Huh7.5 cells by hRLuc reporter gene assay; assay type: functional, Hepacivirus hominis, Huh-7; summary of the method: as §1
Hepatitis C virus [12] = assay: Ratio of EC50 for wild-type Hepatitis C virus isolate Con1 to EC50 for Hepatitis C virus isolate Con1 transfected with NS5B polymerase of HCV genotype 5a in human Huh7.5 cells by hRLuc reporter gene assay; assay type: functional, Hepacivirus hominis, Huh-7; summary of the method: as §1
Hepatitis C virus [13] = assay: Ratio of EC50 for wild-type Hepatitis C virus isolate Con1 to EC50 for Hepatitis C virus genotype 2a JFH1 in human Huh7.5 cells by hRLuc reporter gene assay; assay type: functional, Hepacivirus hominis, Huh-7; summary of the method: as §1
Hepatitis C virus [14] = assay: Ratio of EC50 for wild-type Hepatitis C virus isolate Con1 to EC50 for Hepatitis C virus isolate Con1 with NS5B polymerase L419I mutant in human Huh7.5 cells by hRLuc reporter gene assay; assay type: functional, Hepacivirus hominis, Huh-7
Summary of the method: (§2)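 Transient assay: Huh7.5 cells electroporated with 10 μg in vitro replicon transcript at 220 V, seeded at 6 × 10^4 cells/well, and given 4 h recovery. Half-log serial compound dilutions with solvent controls were then added for 3 days at 37°C, and hRLuc luciferase was read. EC50 was taken as 50% of compound-free signal by nonlinear regression, as mean ± SD of 2–3 independent experiments. Fold change is relative to wild-type Con-1.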

Hepatitis C virus [15] = assay: Ratio of EC50 for wild-type Hepatitis C virus isolate Con1 to EC50 for Hepatitis C virus isolate Con1 with NS5B polymerase I482L mutant in human Huh7.5 cells by hRLuc reporter gene assay; assay type: functional, Hepacivirus hominis, Huh-7; summary of the method: as §2
Hepatitis C virus [16] = assay: Ratio of EC50 for wild-type Hepatitis C virus isolate Con1 to EC50 for Hepatitis C virus isolate Con1 with NS5B polymerase L419I and I482L mutant in human Huh7.5 cells by hRLuc reporter gene assay; assay type: functional, Hepacivirus hominis, Huh-7; summary of the method: as §2

Row | Compound | EC50 (Hepatitis C virus [1]) [µM] | EC50 (Hepatitis C virus [2]) [nM] | EC50 (Hepatitis C virus [3]) [nM] | EC50 (Hepatitis C virus [4]) [nM] | EC50 (Hepatitis C virus [5]) [nM] | EC50 (Hepatitis C virus [6]) [µM] | EC50 (Hepatitis C virus [7]) [nM] | fold change (FC) (Hepatitis C virus [8]) | fold change (FC) (Hepatitis C virus [9]) | fold change (FC) (Hepatitis C virus [10]) | fold change (FC) (Hepatitis C virus [11]) | fold change (FC) (Hepatitis C virus [12]) | fold change (FC) (Hepatitis C virus [13]) | fold change (FC) (Hepatitis C virus [14]) | fold change (FC) (Hepatitis C virus [15]) | fold change (FC) (Hepatitis C virus [16])
1 | COc1ccc2c(O[C@@H]3C[C@H]4C(=O)N[C@@]5(C(=O)O)C[C@@H]5/C=C\CCCCC[C@H](NC(=O)OC(C)(C)C)C(=O)N4C3)cc(-c3ccccn3)nc2c1 [listing 1 of 2 here] | 0.026 | 6.6 | 23 | 20 | 53 | 0.74 | 22 |  |  |  |  |  |  |  |  | 
2 | COc1ccc2c(O[C@@H]3C[C@H]4C(=O)N[C@@]5(C(=O)O)C[C@@H]5/C=C\CCCCC[C@H](NC(=O)OC(C)(C)C)C(=O)N4C3)cc(-c3ccccn3)nc2c1 [listing 2 of 2 here] |  |  |  |  |  |  |  | 8 | 3 | 4 | 3 | 3 | 112 |  |  | 
3 | CC(C)C#Cc1cc(N(C(=O)[C@H]2CC[C@H](C)CC2)C(C)C)c(C(=O)O)s1 | > 32 | 25 | 200 | 20 | 2200 | 6.1 | > 32000 | 88 | 1 | >1280 | >1280 | 8 | 244 | 326 | 201 | 2238
4 | O=C(O)c1ccc2c(c1)nc(-c1ccc(OCc3cc(C(=O)N4CCC(O)CC4)ccc3-c3ccc(Cl)cc3)cc1F)n2C1CCCCC1 | 30 | 900 | 160 | 490 | 1500 | 6.9 | 210 | 2 | 1 | 33 | 0.2 | 0.2 | 8 | 4 | 3 | 8
5 | NC(=O)COc1ccc2c(c1)S(=O)(=O)N=C(c1c(O)c3ccccc3n(NC3CCC3)c1=O)N2 | > 32 | 33 | 5000 | 140 | 25000 | > 32 | > 32000 | 758 | 4 | >970 | >970 | 152 | >970 | 0.2 | 0.5 | 0.2
6 | C[C@@]1(O)[C@H](O)[C@@H](CO)O[C@H]1n1ccc(N)nc1=O |  |  |  |  |  |  |  | 2 | 1 | 0.4 | 0.2 | 0.5 | 1 | 1 | 1 | 2
7 | CNC(=O)c1c(-c2ccc(F)cc2)oc2cc(N(CCO)S(C)(=O)=O)c(C3CC3)cc12 [NESBUVIR] | 0.055 | 42 | 3.2 | 38 | 69 | 0.13 | 51 | 2 | 1 | 1 | 1 | 0.1 | 3 | 2 | 1 | 3
